Assay results taken from ChEMBL document CHEMBL1128284, “Synthesis and in vitro activity of 17 beta-(N-alkyl/arylformamido)- and 17 beta-[(N-alkyl/aryl)alkyl/arylamido]-4-methyl-4-aza-3-oxo-5 alpha-androstan-3-ones as inhibitors of human 5 alpha-reductases and antagonists of the androgen receptor” (J Med Chem, 1995).

Key:
[1] = target: T1, 3-oxo-5-alpha-steroid 4-dehydrogenase 2 (Homo sapiens, UniProt P31213); test: In vitro inhibition of human steroid 5-alpha-reductase type 2 in SW-13-transfected cells; type: cell-based
T1 sequence (P31213 whole entry): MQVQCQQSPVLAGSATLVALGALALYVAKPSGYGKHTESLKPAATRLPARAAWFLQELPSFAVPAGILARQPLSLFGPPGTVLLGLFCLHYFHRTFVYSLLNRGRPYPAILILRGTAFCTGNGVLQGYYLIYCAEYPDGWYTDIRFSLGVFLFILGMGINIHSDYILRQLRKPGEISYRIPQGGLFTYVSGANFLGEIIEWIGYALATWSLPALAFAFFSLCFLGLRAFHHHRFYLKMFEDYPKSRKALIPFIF
Outline: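 Homogenate of SW-13 cells transfected with human type II 5α-reductase cDNA; 5 nM [3H]androstenedione, 500 μM NADPH, 50 mM Tris HCl pH 7.5 with 20% glycerol, 1 mM EDTA; 60 min, 37 °C. Ether extraction with steroid carriers, TLC, radioactivity counted; androstanedione formed as % of control.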

[2] = target: T2, 3-oxo-5-alpha-steroid 4-dehydrogenase 1 (Homo sapiens, UniProt P18405); test: In vitro inhibition of human steroid 5-alpha-reductase type I in Du-145 cells; type: cell-based
T2 sequence (P18405 whole entry): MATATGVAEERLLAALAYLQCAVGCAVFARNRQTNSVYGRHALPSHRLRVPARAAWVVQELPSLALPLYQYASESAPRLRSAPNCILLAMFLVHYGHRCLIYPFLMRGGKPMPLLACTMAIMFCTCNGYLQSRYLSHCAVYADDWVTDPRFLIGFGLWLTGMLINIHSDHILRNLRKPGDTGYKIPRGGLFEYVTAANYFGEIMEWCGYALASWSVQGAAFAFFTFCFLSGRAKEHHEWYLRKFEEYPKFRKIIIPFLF
Outline: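 Intact DU-145 cells (passages 60–90), 100000 cells/well, adhered 24 h; compounds in ethanol diluted in DMEM/2% charcoal-adsorbed FBS with 5 nM [3H]androstenedione, 24 h at 37 °C, 5% CO2. Ether extraction, TLC, radioactivity; androstanedione, androsterone, epiandrosterone formed as % of control.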

Compound	IC50 [1]	IC50 [2]
CN(C=O)[C@H]1CCC2C3CC[C@H]4NC(=O)CC[C@]4(C)C3CC[C@@]21C (stereo partly specified)	> 1 µM	3.7 µM
CN1C(=O)CC[C@@]2(C)C1=CCC1C2CC[C@@]2(C)C1CC[C@@H]2N(C)C=O (stereo partly specified)	> 1 µM	1.9 µM
CC(C)C(=O)N(c1ccc([N+](=O)[O-])cc1)[C@H]1CCC2C3CC[C@H]4N(C)C(=O)CC[C@]4(C)C3CC[C@@]21C (stereo partly specified)	> 1 µM	0.0328 µM
CN(C=O)[C@H]1CCC2C3CC[C@H]4NC(=O)C=C[C@]4(C)C3CC[C@@]21C (stereo partly specified)	> 1 µM	0.207 µM
CN1C(=O)CC[C@]2(C)C3CC[C@@]4(C)C(CC[C@@H]4N(C=O)CCC(C)(C)C)C3CC[C@@H]12 (stereo partly specified)	> 0.1 µM	0.00235 µM
CC(C)CCN(C=O)[C@H]1CCC2C3CC[C@H]4N(C)C(=O)CC[C@]4(C)C3CC[C@@]21C (stereo partly specified)	> 0.1 µM	0.00219 µM
CC(C)CN(C=O)[C@H]1CCC2C3CC[C@H]4N(C)C(=O)CC[C@]4(C)C3CC[C@@]21C (stereo partly specified)	> 0.1 µM	0.00731 µM
CN1C(=O)CC[C@]2(C)C3CC[C@@]4(C)C(CC[C@@H]4N(C=O)Cc4ccccc4)C3CC[C@@H]12 (stereo partly specified)	> 0.1 µM	0.00563 µM
COc1ccc(N(C(=O)c2ccccc2)[C@H]2CCC3C4CC[C@H]5N(C)C(=O)CC[C@]5(C)C4CC[C@@]32C)cc1 (stereo partly specified)	> 1 µM	0.00211 µM
CCCCCCN(C=O)[C@H]1CCC2C3CC[C@H]4N(C)C(=O)CC[C@]4(C)C3CC[C@@]21C (stereo partly specified)	> 0.1 µM	0.00725 µM
CN1C(=O)CC[C@]2(C)C3CC[C@@]4(C)C(CC[C@@H]4N(C=O)C4CCCCC4)C3CC[C@@H]12 (stereo partly specified)	> 0.1 µM	–
COc1ccc(N(C(=O)C(C)C)[C@H]2CCC3C4CC[C@H]5N(C)C(=O)CC[C@]5(C)C4CC[C@@]32C)cc1 (stereo partly specified)	> 0.1 µM	0.00544 µM
CCC(CC)N(C=O)[C@H]1CCC2C3CC[C@H]4N(C)C(=O)CC[C@]4(C)C3CC[C@@]21C (stereo partly specified)	> 0.1 µM	–
CCCCCN(C(=O)CCC)[C@H]1CCC2C3CC[C@H]4N(C)C(=O)CC[C@]4(C)C3CC[C@@]21C (stereo partly specified)	> 0.1 µM	0.00331 µM
CC(C)C(=O)N(c1ccc([N+](=O)[O-])c(C(F)(F)F)c1)[C@H]1CCC2C3CC[C@H]4N(C)C(=O)CC[C@]4(C)C3CC[C@@]21C (stereo partly specified)	> 1 µM	0.0598 µM
CCCCCN(C(=O)c1ccccc1)[C@H]1CCC2C3CC[C@H]4N(C)C(=O)CC[C@]4(C)C3CC[C@@]21C (stereo partly specified)	> 0.1 µM	0.00322 µM
CN1C(=O)CC[C@]2(C)C3CC[C@@]4(C)C(CC[C@@H]4N(C=O)C4CC4)C3CC[C@@H]12 (stereo partly specified)	> 0.1 µM	–
CCCCCN(C=O)[C@H]1CCC2C3CC[C@H]4N(C)C(=O)CC[C@]4(C)C3CC[C@@]21C (stereo partly specified)	> 0.1 µM	0.00091 µM
CCCCN(C(C)=O)[C@H]1CCC2C3CC[C@H]4N(C)C(=O)CC[C@]4(C)C3CC[C@@]21C (stereo partly specified)	> 0.1 µM	–
CCCCN(C=O)[C@H]1CCC2C3CC[C@H]4N(C)C(=O)CC[C@]4(C)C3CC[C@@]21C (stereo partly specified)	> 0.1 µM	0.00305 µM
CN(C=O)[C@H]1CCC2C3CC[C@H]4N(C)C(=O)C=C[C@]4(C)C3CC[C@@]21C (stereo partly specified)	> 1 µM	0.124 µM

The remaining lines, values ahead:

IC50 [1]	IC50 [2]	Compound
> 0.1 µM	0.00177 µM	CCCCCN(C(=O)CCCC)[C@H]1CCC2C3CC[C@H]4N(C)C(=O)CC[C@]4(C)C3CC[C@@]21C (stereo partly specified)
> 0.1 µM	0.00508 µM	CCCN(C=O)[C@H]1CCC2C3CC[C@H]4N(C)C(=O)CC[C@]4(C)C3CC[C@@]21C (stereo partly specified)
> 0.1 µM	0.00953 µM	CC(C)N(C=O)[C@H]1CCC2C3CC[C@H]4N(C)C(=O)CC[C@]4(C)C3CC[C@@]21C (stereo partly specified)
> 0.1 µM	0.00456 µM	CCCCCN(C(=O)CC)[C@H]1CCC2C3CC[C@H]4N(C)C(=O)CC[C@]4(C)C3CC[C@@]21C (stereo partly specified)
0.014 µM	0.00957 µM	CCCCCCCN(C=O)[C@H]1CCC2C3CC[C@H]4N(C)C(=O)CC[C@]4(C)C3CC[C@@]21C (stereo partly specified)
0.0184 µM	0.0169 µM	CCCCCCCCN(C=O)[C@H]1CCC2C3CC[C@H]4N(C)C(=O)CC[C@]4(C)C3CC[C@@]21C (stereo partly specified)
0.582 µM	0.0105 µM	CC(C)C(=O)N(c1ccccc1)[C@H]1CCC2C3CC[C@H]4N(C)C(=O)CC[C@]4(C)C3CC[C@@]21C (stereo partly specified)
0.00453 µM	0.0263 µM	CC(C)(C)NC(=O)[C@H]1CC[C@H]2[C@@H]3CC[C@H]4NC(=O)C=C[C@]4(C)[C@H]3CC[C@]12C [FINASTERIDE]
1 µM	0.00242 µM	CCCCCN(C(=O)CCCCBr)[C@H]1CCC2C3CC[C@H]4N(C)C(=O)CC[C@]4(C)C3CC[C@@]21C (stereo partly specified)
1 µM	–	CN(C=O)[C@H]1CCC2C3CC[C@H]4N(C)C(=O)CC[C@]4(C)C3CC[C@@]21C (stereo partly specified)
0.00375 µM	0.00293 µM	CN1C(=O)CC[C@]2(C)C3CC[C@@]4(C)C(CC[C@@H]4N(C(=O)c4ccccc4)c4ccccc4)C3CC[C@@H]12 (stereo partly specified)
0.00748 µM	0.00414 µM	CCN(CC)C(=O)[C@H]1CC[C@H]2[C@@H]3CC[C@H]4N(C)C(=O)CC[C@]4(C)[C@H]3CC[C@]12C
